Data reported in ChEMBL document CHEMBL2434932, “Design, synthesis and biological evaluation of a novel class of potent TGR5 agonists based on a 4-phenyl pyridine scaffold” (Eur J Med Chem, 2013).
Activity calls are given as the source filed them. No cut-off for these calls is given here.

Legend:
[1] = biological target: T1, G-protein coupled bile acid receptor 1 (Homo sapiens) (UniProt Q8TDU6); experiment: Agonist activity at human TGR5 expressed in HEK293 cells assessed CRE-induced luciferase activity at 10 uM after 5.5 hrs by reporter gene assay; assay type: functional, cell-based
T1 sequence (whole entry): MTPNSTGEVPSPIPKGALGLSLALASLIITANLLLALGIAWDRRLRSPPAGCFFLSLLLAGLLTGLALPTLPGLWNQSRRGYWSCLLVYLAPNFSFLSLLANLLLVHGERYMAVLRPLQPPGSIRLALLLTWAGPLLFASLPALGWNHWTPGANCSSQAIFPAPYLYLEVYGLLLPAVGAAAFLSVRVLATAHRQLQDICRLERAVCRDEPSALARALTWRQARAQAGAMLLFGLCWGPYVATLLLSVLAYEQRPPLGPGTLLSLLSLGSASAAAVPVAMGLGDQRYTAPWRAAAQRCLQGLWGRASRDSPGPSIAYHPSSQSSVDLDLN

[2] = biological target: T2, G-protein coupled bile acid receptor 1 (Homo sapiens, UniProt Q8TDU6); experiment: Agonist activity at human TGR5 expressed in HEK293 cells assessed CRE-induced luciferase activity after 5.5 hrs by reporter gene assay; assay type: functional, cell-based
T2 sequence (Q8TDU6 whole entry): T1 sequence (whole entry)

[3] = biological target: T3, G-protein coupled bile acid receptor 1 (Mus musculus) (UniProt Q80SS6); experiment: Agonist activity at mouse TGR5 expressed in HEK293 cells assessed CRE-induced luciferase activity after 5.5 hrs by reporter gene assay relative to control; assay type: functional, cell-based; design: concentration or dose not given beside the values
T3 sequence (whole entry): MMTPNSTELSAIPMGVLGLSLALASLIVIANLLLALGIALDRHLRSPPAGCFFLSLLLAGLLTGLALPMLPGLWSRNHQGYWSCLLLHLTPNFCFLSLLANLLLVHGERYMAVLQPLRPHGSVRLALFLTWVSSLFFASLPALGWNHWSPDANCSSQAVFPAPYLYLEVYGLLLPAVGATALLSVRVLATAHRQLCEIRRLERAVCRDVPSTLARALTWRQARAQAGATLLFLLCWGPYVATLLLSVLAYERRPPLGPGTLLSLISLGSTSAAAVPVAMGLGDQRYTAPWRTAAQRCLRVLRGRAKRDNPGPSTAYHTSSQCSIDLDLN
Method in brief: (§1)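 HEK293 cells were stably transfected with a human or mouse TGR5 expression plasmid plus a CRE-driven luciferase reporter (pGL4.29). Cells were seeded and incubated overnight in DMEM with 10% FBS at 37 °C in 5% CO2, then exposed in fresh medium to a range of test concentrations. Luciferase read-out. Max effect % was scaled from DMSO vehicle (0%) to the INT-777 reference (100%). EC50 was taken from at least two independent experiments at eight concentrations each, mean ± SD.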

[4] = biological target: T4, G-protein coupled bile acid receptor 1 (Mus musculus, UniProt Q80SS6); experiment: Agonist activity at mouse TGR5 expressed in HEK293 cells assessed CRE-induced luciferase activity after 5.5 hrs by reporter gene assay; assay type: functional, cell-based
T4 sequence (Q80SS6 whole entry): T3 sequence (whole entry)
Method in brief: as §1, with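 “read-out.” for “read-out. Max effect % was scaled from DMSO vehicle (0%) to the INT-777 reference (100%).”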

[5] = Half life in Sprague-Dawley rat at 5 mg/kg, po; assay type: ADME, organism-based; design: dose 5 mg/kg, route oral; conditions: in vivo
Method in brief: (§2)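 Male SD rats, n = 6 per group, dosed orally at 5 mg/kg as a 0.25% CMC-Na formulation. PK parameters were derived by non-compartmental analysis and are reported as mean ± SD.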

[6] = Clearance in Sprague-Dawley rat at 5 mg/kg, po; assay type: ADME, organism-based; design: dose 5 mg/kg, route oral; conditions: in vivo; method in brief: as §2
[7] = MRT (0 to infinity) in Sprague-Dawley rat at 5 mg/kg, po; assay type: ADME, organism-based; design: dose 5 mg/kg, route oral; conditions: in vivo; method in brief: as §2
[8] = MRT (0 to t) in Sprague-Dawley rat at 5 mg/kg, po; assay type: ADME, organism-based; design: dose 5 mg/kg, route oral; conditions: in vivo; method in brief: as §2
[9] = AUC (0 to infinity) in Sprague-Dawley rat at 5 mg/kg, po; assay type: ADME, organism-based; design: dose 5 mg/kg, route oral, time infinity; conditions: plasma; method in brief: as §2
[10] = AUC (0 to t) in Sprague-Dawley rat at 5 mg/kg, po; assay type: ADME, organism-based; design: dose 5 mg/kg, route oral; conditions: plasma; method in brief: as §2
[11] = Cmax in Sprague-Dawley rat at 5 mg/kg, po; assay type: ADME, organism-based; design: dose 5 mg/kg, route oral; conditions: in vivo; method in brief: as §2
[12] = Tmax in Sprague-Dawley rat at 5 mg/kg, po; assay type: ADME, organism-based; design: dose 5 mg/kg, route oral; conditions: in vivo; method in brief: as §2
Mus musculus [13] = experiment: Antidiabetic activity in oral glucose loaded ICR mouse assessed as reduction of blood glucose AUC (0 to 120 mins) at 50 mg/kg, po; assay type: functional, organism-based; design: dose 50 mg/kg
Method in brief: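 Male ICR mice were fasted overnight and dosed orally at 50 mg/kg in 0.25% CMC vehicle (n = 7–8 per group), 30 min before an oral glucose load of 4 g/kg. Tail-clip blood glucose was measured before dosing and at 0, 15, 30, 60 and 120 min after the load. AUC0–120 min was calculated by the trapezoidal rule using each animal's 0-min glucose as its baseline.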

Mus musculus [14] = experiment: Toxicity in oral glucose loaded ICR mouse assessed as effect on size of the gallbladder at 50 mg/kg, po; assay type: organism-based; design: dose 50 mg/kg, route oral; conditions: in vivo
Method in brief: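 Male ICR mice from the OGTT (oral dose 50 mg/kg in 0.25% CMC, n = 7–8 per group) were re-fed for 2 h after the test. The gallbladders were then ligated and removed. Gallbladder size was measured by vernier caliper. Bile weight was taken as the gross weight of gallbladder with bile minus the net gallbladder weight.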

SMILES	EC50 [2] [nM]	Activity [3] [%]	EC50 [4] [nM]	other results
O=S(=O)(NCc1c(-c2ccccc2F)ccnc1-c1ccccc1)c1cc(C(F)(F)F)cc(C(F)(F)F)c1	–	–	–	Activity [1]: 18%
FC(F)(F)c1cc(CNCc2cnccc2-c2ccccc2)cc(C(F)(F)F)c1	580	–	–	–
O=C(c1ccncc1)N(Cc1cc(C(F)(F)F)cc(C(F)(F)F)c1)Cc1cnccc1-c1ccccc1	4080	–	–	–
O=C(c1ccccc1)N(Cc1cnccc1-c1ccccc1F)S(=O)(=O)c1cc(C(F)(F)F)cc(C(F)(F)F)c1	31	144	850	–
CCOc1nccc(-c2ccccc2F)c1CNS(=O)(=O)c1cc(C(F)(F)F)cc(C(F)(F)F)c1	–	–	–	Activity [1]: 18%
O=C(C1CCCCC1)N(Cc1cc(C(F)(F)F)cc(C(F)(F)F)c1)Cc1cnccc1-c1ccccc1	–	–	–	Activity [1]: 19%
CC(NCc1cnccc1-c1ccccc1F)c1cc(C(F)(F)F)cc(C(F)(F)F)c1 (racemic)	204	117	2040	–
O=S(=O)(c1cc(C(F)(F)F)cc(C(F)(F)F)c1)N(Cc1ccccc1)Cc1cnccc1-c1ccccc1F	2100	–	–	–
COC(=O)C(NCc1cnccc1-c1ccccc1F)c1cc(C(F)(F)F)cc(C(F)(F)F)c1 (stereo unspecified)	440	–	–	–
N#CC(c1cc(C(F)(F)F)cc(C(F)(F)F)c1)N(Cc1ccco1)Cc1cnccc1-c1ccccc1F (racemic)	892	–	–	–
O=S(=O)(NCc1c(-c2ccccc2F)ccnc1Cl)c1cc(C(F)(F)F)cc(C(F)(F)F)c1	406	–	–	–
O=S(=O)(NCc1cnccc1-c1ccccc1F)c1cc(C(F)(F)F)cc(C(F)(F)F)c1	63	148	820	–
O=C(O)C(NCc1cnccc1-c1ccccc1F)c1cc(C(F)(F)F)cc(C(F)(F)F)c1 (stereo unspecified)	–	–	–	Activity [1]: 16%
CC[C@H]1[C@@H](O)[C@@H]2[C@H](C[C@H](O)[C@]3(C)[C@@H]([C@H](C)C[C@H](C)C(=O)O)CC[C@@H]23)[C@@]2(C)CC[C@@H](O)C[C@@H]12	–	100	–	–
N#CC(NCc1cnccc1-c1ccccc1)c1cc(C(F)(F)F)cc(C(F)(F)F)c1 (racemic)	61	120	370	–
O=C(c1ccsc1)N(Cc1cc(C(F)(F)F)cc(C(F)(F)F)c1)Cc1cnccc1-c1ccccc1	120	111	230	–
N#CC(NCc1cnccc1-c1c(F)cccc1F)c1cc(C(F)(F)F)cc(C(F)(F)F)c1 (racemic)	51	123	100	–
O=C(c1cccs1)N(Cc1cc(C(F)(F)F)cc(C(F)(F)F)c1)Cc1cnccc1-c1ccccc1	260	127	300	–
CCC(c1cc(C(F)(F)F)cc(C(F)(F)F)c1)N(Cc1cnccc1-c1ccccc1)C(=O)c1ccco1 (racemic)	1230	–	–	–

SMILES	EC50 [2] [nM]	Activity [3] [%]	EC50 [4] [nM]	other results
O=C(c1ccsc1)N(Cc1cnccc1-c1ccccc1F)S(=O)(=O)c1cc(C(F)(F)F)cc(C(F)(F)F)c1	53	146	1090	–
O=C(c1ccco1)N(Cc1cc(C(F)(F)F)cc(C(F)(F)F)c1)Cc1cnccc1-c1ccccc1	470	–	–	–
CC(c1cc(C(F)(F)F)cc(C(F)(F)F)c1)N(Cc1cnccc1-c1ccccc1)C(=O)c1ccco1 (racemic)	310	119	1180	–
CCCN(Cc1cnccc1-c1ccccc1F)C(C#N)c1cc(C(F)(F)F)cc(C(F)(F)F)c1 (racemic)	466	–	–	–
CCC(NCc1cnccc1-c1ccccc1F)c1cc(C(F)(F)F)cc(C(F)(F)F)c1 (racemic)	384	–	–	–
O=C(c1ccco1)N(Cc1cnccc1-c1ccccc1F)S(=O)(=O)c1cc(C(F)(F)F)cc(C(F)(F)F)c1	32	139	910	–
CC(=O)N(Cc1cc(C(F)(F)F)cc(C(F)(F)F)c1)Cc1cnccc1-c1ccccc1	910	–	–	–
O=C(NCc1cnccc1-c1ccccc1F)c1cc(C(F)(F)F)cc(C(F)(F)F)c1	–	–	–	Activity [1]: 46%
Fc1ccccc1-c1ccncc1CNCc1cc(C(F)(F)F)cc(C(F)(F)F)c1	458	–	–	–
CCC(=O)N(Cc1cc(C(F)(F)F)cc(C(F)(F)F)c1)Cc1cnccc1-c1ccccc1	1270	–	–	–
O=C(c1ccoc1)N(Cc1cc(C(F)(F)F)cc(C(F)(F)F)c1)Cc1cnccc1-c1ccccc1	320	–	–	–
O=C(c1ccccc1)N(Cc1cc(C(F)(F)F)cc(C(F)(F)F)c1)Cc1cnccc1-c1ccccc1	350	–	–	–
N#CC(NCc1cnccc1-c1ccccc1F)c1cc(C(F)(F)F)cc(C(F)(F)F)c1 (racemic)	35	121	150	half-life [5]: 2.3 h; CL/F [6]: 1520 mL/min/kg; MRT inf [7]: 3.6 h; MRT last [8]: 2.6 h; AUC(0-inf) [9]: 55 ng·h/mL; AUC(0-t) [10]: 49.1 ng·h/mL; Cmax [11]: 16.3 ng/mL; Tmax [12]: 1.9 h; Activity (Mus musculus [13]): inactive; Activity (Mus musculus [14]): Non-toxic
O=C(c1ccc(Cl)cc1)N(Cc1cc(C(F)(F)F)cc(C(F)(F)F)c1)Cc1cnccc1-c1ccccc1	7430	–	–	–
NCc1cnccc1-c1ccccc1F	–	–	–	Activity [1]: 1%
O=C(c1ccco1)N(Cc1cc(C(F)(F)F)cc(C(F)(F)F)c1)Cc1cnccc1-c1ccccc1F	500	–	–	–
O=C1COc2nccc(-c3ccccc3F)c2CN1Cc1cc(C(F)(F)F)cc(C(F)(F)F)c1	–	130	–	–
O=S(=O)(NCc1cnccc1-c1c(F)cccc1F)c1cc(C(F)(F)F)cc(C(F)(F)F)c1	62	123	550	–
